# Assay results gathered from unrelated publications.
# Protocols differ between the studies behind these lines.
# Target: Serine/threonine-protein kinase D3 (PRKD3, Homo sapiens, UniProt O94806)
# One construct used (O94806 1-890): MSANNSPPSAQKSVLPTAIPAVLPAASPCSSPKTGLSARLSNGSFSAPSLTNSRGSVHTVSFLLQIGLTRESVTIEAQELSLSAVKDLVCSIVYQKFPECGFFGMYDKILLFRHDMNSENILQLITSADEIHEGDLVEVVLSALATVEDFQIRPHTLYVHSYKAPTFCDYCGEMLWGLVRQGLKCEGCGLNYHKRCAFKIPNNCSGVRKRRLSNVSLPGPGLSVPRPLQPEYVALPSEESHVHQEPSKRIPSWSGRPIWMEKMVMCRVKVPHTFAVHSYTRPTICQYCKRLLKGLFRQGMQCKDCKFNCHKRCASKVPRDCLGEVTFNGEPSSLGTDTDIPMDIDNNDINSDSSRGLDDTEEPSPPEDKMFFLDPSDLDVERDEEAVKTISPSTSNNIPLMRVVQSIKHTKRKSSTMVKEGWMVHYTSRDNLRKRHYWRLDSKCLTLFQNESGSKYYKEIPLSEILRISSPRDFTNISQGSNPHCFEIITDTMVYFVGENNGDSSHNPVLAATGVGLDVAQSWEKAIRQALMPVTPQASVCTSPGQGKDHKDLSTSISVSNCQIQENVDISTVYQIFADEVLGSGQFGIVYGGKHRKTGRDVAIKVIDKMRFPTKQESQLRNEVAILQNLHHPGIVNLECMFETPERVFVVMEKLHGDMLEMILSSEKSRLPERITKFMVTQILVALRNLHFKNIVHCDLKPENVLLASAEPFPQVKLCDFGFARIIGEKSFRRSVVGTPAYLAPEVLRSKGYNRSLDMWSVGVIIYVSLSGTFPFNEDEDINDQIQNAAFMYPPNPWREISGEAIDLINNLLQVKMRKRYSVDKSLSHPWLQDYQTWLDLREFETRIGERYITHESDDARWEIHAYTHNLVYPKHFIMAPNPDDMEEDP
Structure (SMILES),assay,conditions,remaining binding [%]
N[C@@H]1CCN(c2nccc(-c3cnn4ncccc34)n2)C1,binding,1 µM,100
C=CC(=O)N1CCC(C(=O)NCC(=O)N2CCN(c3nc(-c4cnc(N)nc4C(F)F)nc(N4CCOCC4)n3)CC2)CC1,"binding, competition with immobilised ligand",1 µM,93
c1cnn2ncc(-c3ccnc(N4CCC45COC5)n3)c2c1,binding,1 µM,71
C[C@@H]1CN(c2cc(-c3n[nH]c4ccc(OC5(C)CC5)cc34)ncn2)C[C@H](C)O1,"cell-free assay, competition with immobilised ligand",0.1 µM,82
O=C(NCCCN1CCOCC1)c1ccc(Nc2nccc(-c3cc4ccccc4s3)n2)cc1,"binding, competition with immobilised ligand",1 µM,32
CN(C)c1nccc(-c2cnn3ncccc23)n1,binding,1 µM,100
COc1cnc(Nc2cccc(S(N)(=O)=O)c2)nc1N1CCN(c2ccccc2)CC1,"binding, competition with immobilised ligand",1 µM,96
CNC(=O)c1ccc(Nc2ncc(C(F)(F)F)c(NCc3nccnc3N(C)S(C)(=O)=O)n2)cc1,"cell-free assay, competition with immobilised ligand",0.1 µM,100
COc1cnc(Nc2cccc(S(N)(=O)=O)c2)nc1N1CCN(c2ccccc2)C(=O)C1,"binding, competition with immobilised ligand",1 µM,92
CS(=O)(=O)N1CCCC(NC(=O)[C@H](CCC2CCCCC2)NC(=O)c2ccc(CNC(=O)c3cnc4ccccn34)cc2)C1 (stereo partly drawn),"cell-free assay, competition with immobilised ligand",0.1 µM,90
O=C(Nc1c[nH]nc1C(=O)NC1CCNCC1)c1cc(F)cc(F)c1,"binding, competition with immobilised ligand",1 µM,100
FC(F)(F)Oc1cccc(-c2cnc3ccc(-c4ccncc4)nn23)c1,"cell-free assay, competition with immobilised ligand",5 µM,100
O=C(NCCCN1CCOCC1)c1ccc(Nc2ncc(Cl)c(-c3ccc(Cl)s3)n2)cc1,"binding, competition with immobilised ligand",1 µM,20
Cc1cc(NC(=O)c2cccc(S(F)(F)(F)(F)F)c2)cc(-n2ccn3nc(-c4cccnc4)cc23)c1,"cell-free assay, competition with immobilised ligand",1 µM,100
CCN1CCN(Cc2ccc(C(=O)Nc3ccc(C)c(Oc4ccc5c(c4)CC(=O)N5)c3)cc2C(F)(F)F)CC1,"binding, competition with immobilised ligand",1 µM,100
CC1CCCN1c1nccc(-c2cnn3ncccc23)n1 (stereo not drawn),binding,1 µM,97
O=C(c1ccc(Nc2nccc(-c3cc4ccccc4s3)n2)cc1)N1CCC(N2CCCC2)CC1,"binding, competition with immobilised ligand",1 µM,50
C[C@@H]1CCN(c2nccc(-c3cnn4ncccc34)n2)C1,binding,1 µM,100
CNCc1ccccc1-c1csc([C@@H](C)Nc2nc(C)nc3cc(OC)c(OC)cc23)c1,"cell-free assay, competition with immobilised ligand",1 µM,92
F[C@@H]1CCN(c2nccc(-c3cnn4ncccc34)n2)C1,binding,1 µM,76
Cc1c[nH]c2nccc(Oc3c(F)cc(Nc4cc(Cl)nc(N)n4)cc3F)c12,"cell-free assay, competition with immobilised ligand",0.1 µM,100
